≈ marks a conversion by molar mass, not a printed value. Calls of active or inactive are those of the source. The rule behind the calls is not given here.
How the values were obtained:
Candida albicans = assay: Antifungal activity against Candida albicans by XTT formazan assay; type: functional, organism-based
Outline: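 Clinical isolate of Candida albicans tested by a modified soluble formazan (XTT) method. Viable cells read as XTT formazan absorbance at 450 nm. IC50 taken in μg/mL.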

NCI-H178 = assay: Cytotoxicity against human […] cells; type: functional, cell-based
BC1 = assay: Cytotoxicity against human BC1 cells; type: functional, cell-based
KB = assay: Cytotoxicity against human KB cells; type: functional, cell-based

| Structure (SMILES) | IC50 (Candida albicans) [µg/mL] | Activity (NCI-H178) | Activity (BC1) | Activity (KB) |
| --- | --- | --- | --- | --- |
| CC[C@H](C)/C=C(C)/C=C/C1=CC2=C(Cl)C(=O)[C@@]3(C)OC(=O)C(C(C)=O)=C3C2=CO1 [RUBROROTIORIN] | 0.6 (≈ 1.45 µM) | inactive | inactive | inactive |
| CC(=O)C1=C2C=C3C=C(/C=C/C(C)=C/[C@@H](C)CCO)OC=C3[C@@H](O)[C@]2(C)OC1=O [ROTIORINOL C] | 16.7 (≈ 41.9 µM) | inactive | inactive | inactive |
| CC[C@H](C)/C=C(C)/C=C/C1=CC2=CC3=C(C(C)=O)C(=O)O[C@@]3(C)C(=O)C2=CO1 | 24.3 (≈ 63.9 µM) | inactive | inactive | inactive |
| CC[C@H](C)/C=C(C)/C=C/C1=CC2=CC3=C(C(C)=O)C(=O)O[C@@]3(C)[C@H](O)C2=CO1 [ROTIORINOL A] | 10.5 (≈ 27.5 µM) | inactive | inactive | inactive |
